Assay results taken from ChEMBL document CHEMBL1134439, “Radioiodinated styrylbenzenes and thioflavins as probes for amyloid aggregates” (J Med Chem, 2001).

Tests used:
Mus musculus [1] = experiment: Biodistribution was measured in mice kidney 60 minutes after intravenous injection of [125I]-labeled styrylbenzene.; assay type: ADME, organism-based; settings: in vivo, 1 h
How it was run: (§1)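 ICR mice (2-3 months old, 20-30 g) under ether anesthesia received 5-10 µCi ¹²⁵I tracer in 0.15 mL saline by tail-vein injection. Animals were killed by cardiac excision at set times post-injection. Organs were removed, weighed and γ-counted. Values are % dose per organ against diluted injectate aliquots, taking blood and muscle as 7% and 40% of body weight. Mean of 3-4 mice ± SD.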

Mus musculus [2] = experiment: Biodistribution was measured in mice brain 30 minutes after intravenous injection of [125I]-labeled styrylbenzene; assay type: ADME, organism-based; settings: in vivo, 0.5 h; how it was run: as §1
Mus musculus [3] = experiment: Biodistribution was measured in mice kidney 30 minutes after intravenous injection of [125I]-labeled styrylbenzene.; assay type: ADME, organism-based; settings: in vivo, 0.5 h; how it was run: as §1
Mus musculus [4] = experiment: Biodistribution was measured in mice heart 5 minutes after intravenous injection of [125I]-labeled styrylbenzene.; assay type: ADME, organism-based; settings: in vivo; how it was run: as §1
Mus musculus [5] = experiment: Biodistribution was measured in mice kidney 5 minutes after intravenous injection of [125I]-labeled styrylbenzene.; assay type: ADME, organism-based; settings: in vivo; how it was run: as §1
Mus musculus [6] = experiment: Biodistribution was measured in mice brain 60 minutes after intravenous injection of [125I]-labeled styrylbenzene; assay type: ADME, organism-based; settings: in vivo, 1 h; how it was run: as §1
Mus musculus [7] = experiment: Biodistribution was measured in mice lung 5 minutes after intravenous injection of [125I]-labeled styrylbenzene.; assay type: ADME, organism-based; settings: in vivo; how it was run: as §1
Mus musculus [8] = experiment: Biodistribution was measured in mice spleen 5 minutes after intravenous injection of [125I]-labeled styrylbenzene.; assay type: ADME, organism-based; settings: in vivo
How it was run: (§2)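 ICR mice (2-3 months old, 20-30 g) under ether anesthesia; 0.15 mL saline containing 5-10 µCi ¹²⁵I tracer injected into tail vein. Sacrifice by cardiac excision at set times; organs removed, weighed, γ-counted. Expressed as % dose per organ versus diluted aliquots of injectate. Mean of three or four mice ± SD.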

Mus musculus [9] = experiment: Biodistribution was measured in mice heart 30 minutes after intravenous injection of [125I]-labeled styrylbenzene.; assay type: ADME, organism-based; settings: in vivo, 0.5 h; how it was run: as §1
Mus musculus [10] = experiment: Biodistribution was measured in mice muscle 5 minutes after intravenous injection of [125I]-labeled styrylbenzene.; assay type: ADME, organism-based, Muscle tissue; settings: in vivo; how it was run: as §1
Mus musculus [11] = experiment: Biodistribution was measured in mice blood 60 minutes after intravenous injection of [125I]-labeled styrylbenzene.; assay type: ADME, organism-based; settings: in vivo, 1 h; how it was run: as §1
Mus musculus [12] = experiment: Biodistribution was measured in mice blood 30 minutes after intravenous injection of [125I]-labeled styrylbenzene.; assay type: ADME, organism-based; settings: in vivo, 0.5 h; how it was run: as §1
Mus musculus [13] = experiment: Biodistribution was measured in mice spleen 60 minutes after intravenous injection of [125I]-labeled styrylbenzene.; assay type: ADME, organism-based; settings: in vivo, 1 h; how it was run: as §2
Mus musculus [14] = experiment: Biodistribution was measured in mice liver 30 minutes after intravenous injection of [125I]-labeled styrylbenzene.; assay type: ADME, organism-based; settings: in vivo, 0.5 h; how it was run: as §1
Mus musculus [15] = experiment: Biodistribution was measured in mice skin 30 minutes after intravenous injection of [125I]-labeled styrylbenzene.; assay type: ADME, organism-based, Zone of skin; settings: in vivo, 0.5 h; how it was run: as §1
Mus musculus [16] = experiment: Biodistribution was measured in mice liver 60 minutes after intravenous injection of [125I]-labeled styrylbenzene.; assay type: ADME, organism-based; settings: in vivo, 1 h; how it was run: as §1
Mus musculus [17] = experiment: Biodistribution was measured in mice lung 60 minutes after intravenous injection of [125I]-labeled styrylbenzene.; assay type: ADME, organism-based; settings: in vivo, 1 h; how it was run: as §1
Mus musculus [18] = experiment: Biodistribution was measured in mice skin 60 minutes after intravenous injection of [125I]-labeled styrylbenzene.; assay type: ADME, organism-based, Zone of skin; settings: in vivo, 1 h; how it was run: as §1
Mus musculus [19] = experiment: Biodistribution was measured in mice muscle 60 minutes after intravenous injection of [125I]-labeled styrylbenzene.; assay type: ADME, organism-based, Muscle tissue; settings: in vivo, 1 h; how it was run: as §1
Mus musculus [20] = experiment: Biodistribution was measured in mice lung 30 minutes after intravenous injection of [125I]-labeled styrylbenzene.; assay type: ADME, organism-based; settings: in vivo, 0.5 h; how it was run: as §1
Mus musculus [21] = experiment: Biodistribution was measured in mice muscle 30 minutes after intravenous injection of [125I]-labeled styrylbenzene.; assay type: ADME, organism-based, Muscle tissue; settings: in vivo, 0.5 h; how it was run: as §1
Mus musculus [22] = experiment: Biodistribution was measured in mice blood 5 minutes after intravenous injection of [125I]-labeled styrylbenzene.; assay type: ADME, organism-based; settings: in vivo; how it was run: as §1
Mus musculus [23] = experiment: Biodistribution was measured in mice heart 60 minutes after intravenous injection of [125I]-labeled styrylbenzene.; assay type: ADME, organism-based; settings: in vivo, 1 h; how it was run: as §1
Mus musculus [24] = experiment: Biodistribution was measured in mice liver 5 minutes after intravenous injection of [125I]-labeled styrylbenzene.; assay type: ADME, organism-based; settings: in vivo; how it was run: as §1
Mus musculus [25] = experiment: Biodistribution was measured in mice skin 5 minutes after intravenous injection of [125I]-labeled styrylbenzene.; assay type: ADME, organism-based, Zone of skin; settings: in vivo; how it was run: as §1
Mus musculus [26] = experiment: Biodistribution was measured in mice spleen 30 minutes after intravenous injection of [125I]-labeled styrylbenzene.; assay type: ADME, organism-based; settings: in vivo, 0.5 h; how it was run: as §2
Mus musculus [27] = experiment: Biodistribution was measured in mice brain 5 minutes after intravenous injection of [125I]-labeled styrylbenzene; assay type: ADME, organism-based; settings: in vivo; how it was run: as §1

Dose/organ (Mus musculus [1]): 0.63%
Dose/organ (Mus musculus [2]): 0.06%
Dose/organ (Mus musculus [3]): 0.77%
Dose/organ (Mus musculus [4]): 0.33%
Dose/organ (Mus musculus [5]): 1.67%
Dose/organ (Mus musculus [6]): 0.04%
Dose/organ (Mus musculus [7]): 0.81%
Dose/organ (Mus musculus [8]): 0.25%
Dose/organ (Mus musculus [9]): 0.17%
Dose/organ (Mus musculus [10]): 5.68%
Dose/organ (Mus musculus [11]): 2.59%
Dose/organ (Mus musculus [12]): 2.98%
Dose/organ (Mus musculus [13]): 0.07%
Dose/organ (Mus musculus [14]): 30.16%
Dose/organ (Mus musculus [15]): 4.13%
Dose/organ (Mus musculus [16]): 19.12%
Dose/organ (Mus musculus [17]): 0.25%
Dose/organ (Mus musculus [18]): 3.66%
Dose/organ (Mus musculus [19]): 2.98%
Dose/organ (Mus musculus [20]): 0.3%
Dose/organ (Mus musculus [21]): 3.9%
Dose/organ (Mus musculus [22]): 7.57%
Dose/organ (Mus musculus [23]): 0.13%
Dose/organ (Mus musculus [24]): 42.68%
Dose/organ (Mus musculus [25]): 4.02%
Dose/organ (Mus musculus [26]): 0.13%
Dose/organ (Mus musculus [27]): 0.27%
SMILES: O=C(O)c1cc(/C=C/c2ccc(/C=C/c3ccc(O)c(C(=O)O)c3)c(I)c2)ccc1O
